From PubChem BioAssay AID2545 (The Scripps Research Institute Molecular Screening Center, 2010)
Calls of active or inactive are those of the source.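 Rule for the calls: active = inhibition at or above 75%; inactive = inhibition below 75%.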

target: NADPH oxidase 1 (Homo sapiens) (UniProt Q9Y5S8); test: NOX1 inhibitors in transfected HEK293 cells, late-stage follow-up, orthogonal assay for NOX1 inhibitor project, cell-based, HEK/293, percent inhibition, luminescence (AID 2545); details: NOX1-transfected HEK293, luminol ROS chemiluminescence; at 100 µM; active compounds read high
Method in brief: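 System: HEK293 cells transiently coexpressing Myc-tagged Nox1, NoxO1, NoxA1, constitutively active Rac1 Q61L; Doses: single nominal concentration of 100 µM per compound; Times: compounds added 16 h post-transfection, 2 h before luminol/peroxidase; Signal: luminol chemiluminescence of intracellular ROS; Measure: percent inhibition of NOX1-driven ROS luminescence signal; Replication: single well per compound.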

Chain of NADPH oxidase 1 (Homo sapiens) (Q9Y5S8 whole entry, looked up): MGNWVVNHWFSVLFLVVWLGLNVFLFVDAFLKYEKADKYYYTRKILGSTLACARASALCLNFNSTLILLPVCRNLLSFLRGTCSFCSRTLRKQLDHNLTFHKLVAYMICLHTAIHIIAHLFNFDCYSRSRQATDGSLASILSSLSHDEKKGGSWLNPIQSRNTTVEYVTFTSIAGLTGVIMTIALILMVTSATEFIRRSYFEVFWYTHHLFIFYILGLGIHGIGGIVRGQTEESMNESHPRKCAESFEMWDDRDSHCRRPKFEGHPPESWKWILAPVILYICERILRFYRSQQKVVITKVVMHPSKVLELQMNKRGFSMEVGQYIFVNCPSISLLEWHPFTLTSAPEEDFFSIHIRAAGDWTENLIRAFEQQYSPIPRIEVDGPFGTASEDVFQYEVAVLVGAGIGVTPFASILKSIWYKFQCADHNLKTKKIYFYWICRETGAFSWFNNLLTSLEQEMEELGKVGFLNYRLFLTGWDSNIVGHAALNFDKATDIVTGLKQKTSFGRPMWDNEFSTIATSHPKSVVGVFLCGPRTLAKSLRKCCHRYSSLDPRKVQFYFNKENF

| inhibition | Compound |
| --- | --- |
| -43.1% (inactive) | CC(C)(C)c1csc(NNC(=O)c2ccc(Cl)cc2)n1 |
| 46.4% (inactive) | COc1cc2ncnc(NNC(=O)c3cccs3)c2cc1OC |
| 100% | COc1ccc(Cl)cc1NC(=O)Nc1ccc(N(C)C)cc1 |
| 108% | COc1cc(-c2nc(-c3ccccc3)c(-c3ccccc3)[nH]2)ccc1O |
| -84% (inactive) | COc1cccc(NC(=S)NNc2ccc([N+](=O)[O-])cc2)c1 |
| 2.42% (inactive) | CCOC(=O)C1=C(Nc2ccc(OC(C)=O)cc2)C(=O)N(C(C)(C)C)C1 |
| 121% | CN(C)c1ccc(NC(=O)Nc2ccc(OCc3ccccc3)cc2)cc1 |
| 52% (inactive) | O=c1c(Cl)c2oc3ccccc3nc-2c2ccccc12 |
| 2.15% (inactive) | Nc1nc(NCc2c(Cl)cccc2Oc2ccccc2)n[nH]1 |
| -50.4% (inactive) | COc1ccc(OC(=O)c2ccc3ncccc3c2)cc1 |
| -10.4% (inactive) | NS(=O)(=O)c1ccc(NNC(=O)c2c(F)cccc2Cl)cc1 |
| 57.6% (inactive) | O=C(Oc1ccccc1N1CCCCC1)c1sc2ccccc2c1Cl |
| 79.5% | c1ccc2c(c1)Nc1nc3ccccc3nc1N2 |
| -62.4% (inactive) | S=C(NNc1nccc(-c2cccnc2)n1)Nc1ccccc1 |
| -18.5% (inactive) | COc1ccc(N(C)CC(=O)O)c(C(=O)O)c1 |
| 63.6% (inactive) | COc1ccccc1NNC(=O)c1cc(C(C)(C)C)nn1Cc1ccccc1 |
| -55.7% (inactive) | Cn1nc(-c2ccccc2)c(O)c(N=Nc2ccccc2)c1=O |

The next lines start with the compound.

| Compound | inhibition |
| --- | --- |
| CC(C)C(=O)NNc1nc2c(c(=O)n(C)c(=O)n2C)n1Cc1ccc(Cl)cc1 | -18.6% (inactive) |
| FC(F)(F)c1ccc2c(c1)Nc1ccccc1S2 | 107% |
| CC1(C)CC(Nc2ccc(Nc3ccccc3)cc2)CC(C)(C)N1 | 104% |
| O=C(NNc1c([N+](=O)[O-])cc(C(F)(F)F)cc1[N+](=O)[O-])c1ccco1 | 5.79% (inactive) |
| Cc1cc(C(=O)NNc2cc(Cl)ccc2Cl)no1 | -23.5% (inactive) |
| Cn1cnc(S(=O)(=O)Nc2ccc(N3CCCCC3)cc2)c1 | 58.9% (inactive) |
| Nc1nc(NCc2ccccc2OC(F)(F)F)n[nH]1 | 26.1% (inactive) |
| O=C(Oc1ccccc1N1CCOCC1)c1cccs1 | 40.4% (inactive) |
| Cc1nc(C(F)(F)F)c(C(=O)NNc2ncc(C(F)(F)F)cc2Cl)s1 | 49.4% (inactive) |
| Nc1nc(Nc2ccccc2)n[nH]1 | -15.1% (inactive) |
| Nc1nc(NCc2ccccn2)n[nH]1 | 24.8% (inactive) |
| O=c1[nH]c2ccsc2c(=O)n1CCO | -0.39% (inactive) |
| O=C(N/N=C/c1ccc(O)cc1)N/N=C/c1ccc(O)cc1 | 83.4% |
| O=c1[nH]nc(N2CCSCC2)[nH]1 | -55.4% (inactive) |
| O=C(NNc1c([N+](=O)[O-])cc(C(F)(F)F)cc1[N+](=O)[O-])c1ccccc1-n1cccc1 | 54.6% (inactive) |
| Cc1noc(C)c1C(=O)Nc1ccc(N2CCOCC2)nc1N1CCOCC1 | -55.4% (inactive) |
| COc1cccc(NC(=S)NNC(=S)NC2CC3CCC2C3)c1 (stereo unspecified) | 106% |
| COCCCNC(=S)NNC(=S)Nc1ccccc1 | 9.5% (inactive) |
| CC(=O)Oc1ccc(OC(C)=O)c2c1[C@@H]1C=C[C@H]2CC1 | 1.35% (inactive) |
| Cc1cc(Cl)ccc1NC(=S)NNC(=S)Nc1ccc(F)cc1 | 99.9% |
| ON/C=N/c1nnc(C(F)(F)F)s1 | 1.45% (inactive) |
| Cc1cc(S(=O)(=O)NNc2ncnc3c2cnn3C)c(C)cc1Cl | -0.65% (inactive) |
| Cc1cc(Br)c(NC(=S)NNc2ccccc2)c(Br)c1 | 5.12% (inactive) |
| CN(C)c1ccc(/C=N/Nc2c(Cl)cncc2Cl)cc1 | 100% |
